# Source: ChEMBL document CHEMBL3872218, “Synthesis and T-type calcium channel-blocking effects of aryl(1,5-disubstituted-pyrazol-3-yl)methyl sulfonamides for neuropathic pain treatment” (Eur J Med Chem, 2016)
# Columns and labels:
# [1] = Terminal half life in Sprague-Dawley rat at 10 mg/kg, iv; type: ADME, organism-based; conditions: in vivo, read-out: beta t1/2
# [2] = Inhibition of N-type Ca2+ channel (unknown origin) by whole-cell patch clamp method; conditions: Homo sapiens
# [3] = Apparent volume of distribution at steady state in Sprague-Dawley rat at 10 mg/kg, iv; type: ADME, organism-based; conditions: in vivo, read-out: Vdss(app)
# [4] = Drug uptake in Sprague-Dawley rat brain at 10 mg/kg, iv at 2 hrs post dose; type: ADME, organism-based; conditions: read-out: Drug uptake
# [5] = AUClast in Sprague-Dawley rat at 10 mg/kg, iv; type: ADME, organism-based; set-up: dose 10 mg/kg, time 0 - last, route intravenous; conditions: in vivo
# [6] = Drug excretion in Sprague-Dawley rat at 10 mg/kg, iv; type: ADME, organism-based; conditions: in vivo, read-out: Drug excretion
# [7] = tested on: Rattus norvegicus; experiment: Antineuropathic pain activity in rat spinal nerve ligation model assessed as effect on cold allodynia by measuring frequency of paw withdrawal at 100 mg/kg, po measured at 3 hrs relative to control; type: functional
# Outline: (§1)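 Spinal nerve ligation rats tested 2 weeks after nerve surgery, 100 mg/kg oral, n = 4 per group. Behaviour re-tested at 1, 3 and 5 h after dosing. Mechanical allodynia: von Frey filament applied five times, every 3–4 s, to the hind paw on a wire mesh floor. Cold allodynia: acetone applied to the plantar hind paw on a metal mesh floor.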
# [8] = tested on: Rattus norvegicus; experiment: Antineuropathic pain activity in rat spinal nerve ligation model assessed as effect on mechanical allodynia by measuring frequency of paw withdrawal at 100 mg/kg, po measured at 3 hrs relative to gabapentin; type: functional; outline: as §1
# [9] = Drug uptake in Sprague-Dawley rat brain at 10 mg/kg, po at 2 hrs post dose; type: ADME, organism-based; conditions: read-out: Drug uptake
# [10] = biological target: CYP3A4 (Homo sapiens, UniProt P08684); experiment: Inhibition of human CYP3A4 assessed as remaining activity at 10 uM using vivid CYP450 substrate measured after 15 mins by fluorescence assay relative to ketoconazole; type: ADME; conditions: probe vivid CYP450 substrate, read-out: Activity
# CYP3A4, sequence (P08684 whole entry, canonical isoform): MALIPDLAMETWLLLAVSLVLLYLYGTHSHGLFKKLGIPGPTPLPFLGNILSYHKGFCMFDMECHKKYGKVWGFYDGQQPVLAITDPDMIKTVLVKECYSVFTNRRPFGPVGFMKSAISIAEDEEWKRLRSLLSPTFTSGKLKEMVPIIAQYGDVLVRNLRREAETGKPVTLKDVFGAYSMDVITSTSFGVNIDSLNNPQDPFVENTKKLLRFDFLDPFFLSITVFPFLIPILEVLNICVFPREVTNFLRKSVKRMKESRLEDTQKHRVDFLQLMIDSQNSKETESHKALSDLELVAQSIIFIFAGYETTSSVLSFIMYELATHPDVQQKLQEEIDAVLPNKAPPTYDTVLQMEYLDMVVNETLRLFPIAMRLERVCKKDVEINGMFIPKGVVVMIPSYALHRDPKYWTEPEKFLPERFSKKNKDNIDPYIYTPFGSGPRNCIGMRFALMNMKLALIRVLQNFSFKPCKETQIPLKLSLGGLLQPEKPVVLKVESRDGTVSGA
# Outline: (§2)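 Vivid fluorescence CYP assay: test compound at […] in water, mixed with BACULOSOMES master pre-mix and regeneration system, preincubated 15 min at 37 °C. Reaction started with Vivid substrate and NADPH. Remaining activity read by fluorescence as % of control, triplicate, mean ± SD. Isoform-specific reference inhibitors: α-naphthoflavone (1A2), sulfaphenazole (2C9), quinidine (2D6), ketoconazole (3A4).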
# [11] = biological target: T1, Voltage-dependent T-type calcium channel subunit alpha-1G (Homo sapiens, UniProt O43497); experiment: Inhibition of Cav3.1 alpha1G (unknown origin) expressed in HEK293 cells assessed as decrease in KCl-induced depolarization mediated intracellular Ca2+ level at 10 uM by fluo3/AM based high throughput screening assay relative to control; type: cell-based
# T1 sequence (O43497 whole entry): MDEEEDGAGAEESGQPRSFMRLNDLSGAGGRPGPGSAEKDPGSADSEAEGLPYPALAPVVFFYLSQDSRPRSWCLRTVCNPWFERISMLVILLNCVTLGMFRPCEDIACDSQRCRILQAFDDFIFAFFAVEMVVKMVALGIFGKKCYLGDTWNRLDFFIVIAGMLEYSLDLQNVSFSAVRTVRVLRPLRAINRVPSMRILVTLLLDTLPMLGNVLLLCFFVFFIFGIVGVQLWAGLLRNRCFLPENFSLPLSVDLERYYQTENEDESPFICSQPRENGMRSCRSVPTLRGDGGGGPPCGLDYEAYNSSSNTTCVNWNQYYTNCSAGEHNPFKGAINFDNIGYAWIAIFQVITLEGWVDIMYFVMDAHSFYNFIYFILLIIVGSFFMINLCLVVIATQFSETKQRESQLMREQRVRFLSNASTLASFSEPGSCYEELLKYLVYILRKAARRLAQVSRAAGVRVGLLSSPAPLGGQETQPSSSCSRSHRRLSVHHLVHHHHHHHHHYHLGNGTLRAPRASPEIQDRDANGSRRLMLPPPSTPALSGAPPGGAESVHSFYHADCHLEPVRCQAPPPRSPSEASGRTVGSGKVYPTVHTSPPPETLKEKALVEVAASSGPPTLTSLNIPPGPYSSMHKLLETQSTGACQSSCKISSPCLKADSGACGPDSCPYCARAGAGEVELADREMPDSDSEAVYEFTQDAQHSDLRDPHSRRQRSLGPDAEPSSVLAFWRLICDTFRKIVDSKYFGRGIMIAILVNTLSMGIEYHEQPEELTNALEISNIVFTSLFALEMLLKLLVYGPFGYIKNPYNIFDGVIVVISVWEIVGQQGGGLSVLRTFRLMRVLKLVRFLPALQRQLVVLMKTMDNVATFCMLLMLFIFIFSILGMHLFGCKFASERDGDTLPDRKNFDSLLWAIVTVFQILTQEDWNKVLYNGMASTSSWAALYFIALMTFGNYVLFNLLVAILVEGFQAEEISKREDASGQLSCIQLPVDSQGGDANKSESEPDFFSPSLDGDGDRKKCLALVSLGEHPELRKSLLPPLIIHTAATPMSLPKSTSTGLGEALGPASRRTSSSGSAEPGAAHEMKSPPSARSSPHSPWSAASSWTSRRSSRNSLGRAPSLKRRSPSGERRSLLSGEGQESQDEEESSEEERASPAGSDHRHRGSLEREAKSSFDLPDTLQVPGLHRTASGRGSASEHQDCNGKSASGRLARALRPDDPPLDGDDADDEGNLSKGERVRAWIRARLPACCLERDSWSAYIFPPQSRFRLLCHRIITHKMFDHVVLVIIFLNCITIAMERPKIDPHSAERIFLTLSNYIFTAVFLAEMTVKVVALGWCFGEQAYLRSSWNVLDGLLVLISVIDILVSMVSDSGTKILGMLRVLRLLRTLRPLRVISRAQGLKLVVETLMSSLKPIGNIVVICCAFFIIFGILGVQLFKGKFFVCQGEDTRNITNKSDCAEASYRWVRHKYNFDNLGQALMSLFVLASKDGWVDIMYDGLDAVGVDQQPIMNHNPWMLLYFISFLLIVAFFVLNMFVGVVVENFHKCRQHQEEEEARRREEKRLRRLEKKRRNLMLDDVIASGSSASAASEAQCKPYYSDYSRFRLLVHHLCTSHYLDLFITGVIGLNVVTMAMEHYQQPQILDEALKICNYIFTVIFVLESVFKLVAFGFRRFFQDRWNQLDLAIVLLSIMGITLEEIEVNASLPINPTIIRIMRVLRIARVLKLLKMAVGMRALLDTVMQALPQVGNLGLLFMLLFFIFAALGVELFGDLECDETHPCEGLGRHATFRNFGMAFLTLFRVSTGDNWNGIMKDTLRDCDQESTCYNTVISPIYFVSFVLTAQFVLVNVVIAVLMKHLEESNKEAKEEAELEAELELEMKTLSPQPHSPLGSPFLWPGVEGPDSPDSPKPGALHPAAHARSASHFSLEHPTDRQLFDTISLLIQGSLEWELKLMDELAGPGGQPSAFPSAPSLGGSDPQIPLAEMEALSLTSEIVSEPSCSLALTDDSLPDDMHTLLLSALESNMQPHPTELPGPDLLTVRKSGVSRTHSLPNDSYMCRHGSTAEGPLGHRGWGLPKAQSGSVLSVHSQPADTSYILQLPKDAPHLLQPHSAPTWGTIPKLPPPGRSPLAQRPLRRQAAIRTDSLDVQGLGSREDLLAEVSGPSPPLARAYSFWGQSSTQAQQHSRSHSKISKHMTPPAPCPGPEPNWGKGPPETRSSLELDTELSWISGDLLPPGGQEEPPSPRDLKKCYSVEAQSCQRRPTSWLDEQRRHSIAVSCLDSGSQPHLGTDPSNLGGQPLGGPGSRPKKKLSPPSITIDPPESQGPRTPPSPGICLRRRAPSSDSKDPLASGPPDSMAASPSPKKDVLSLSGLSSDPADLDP
# Outline: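 HEK293 cells stably expressing Cav3.1 or Cav3.2 plated at 4 × 10⁴ cells/well and used the next day. Loaded 60 min at room temperature with […] fluo3/AM plus 0.001% Pluronic F-127 in HEPES-buffered saline (1.8 mM CaCl₂, pH 7.4). Ca²⁺ fluorescence read on FDSS6000 as % inhibition, compound at […].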
# [12] = Total clearance in Sprague-Dawley rat at 10 mg/kg, iv; type: ADME, organism-based; conditions: in vivo
# [13] = Plasma concentration in Sprague-Dawley rat at 10 mg/kg, po at 2 hrs post dose; type: ADME, organism-based
# [14] = tested on: Rattus norvegicus; experiment: Antineuropathic pain activity in rat spinal nerve ligation model assessed as effect on mechanical allodynia by measuring frequency of paw withdrawal at 100 mg/kg, po measured at 3 hrs relative to control; type: functional; outline: as §1
# [15] = tested on: Rattus norvegicus; experiment: Antineuropathic pain activity in rat spinal nerve ligation model assessed as effect on cold allodynia by measuring frequency of paw withdrawal at 100 mg/kg, po measured at 5 hrs relative to control; type: functional; outline: as §1
# [16] = Drug excretion in Sprague-Dawley rat at 10 mg/kg, po; type: ADME, organism-based; conditions: in vivo, read-out: Drug excretion
# [17] = Oral bioavailability in Sprague-Dawley rat at 10 mg/Kg; type: ADME, organism-based; conditions: in vivo
# [18] = tested on: Rattus norvegicus; experiment: Antineuropathic pain activity in rat spinal nerve ligation model assessed as effect on mechanical allodynia by measuring frequency of paw withdrawal at 100 mg/kg, po measured at 1 hr relative to control; type: functional; outline: as §1
# [19] = Ratio of drug level in brain to plasma in Sprague-Dawley rat at 10 mg/kg, iv at 2 hrs post dose; type: ADME, organism-based; conditions: read-out: BPR
# [20] = biological target: T1, Voltage-dependent T-type calcium channel subunit alpha-1G; experiment: Inhibition of Cav3.1 alpha1G (unknown origin) expressed in HEK293 cells by whole-cell patch clamp method; type: cell-based
# Outline: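 Whole-cell patch clamp on HEK293 cells expressing Cav3.1 or Cav3.2. T-type currents evoked every 15 s by a 50-ms step from −100 mV to −30 mV. External solution (mM): 140 NaCl, 2 CaCl₂, 10 HEPES, 10 glucose, pH 7.4.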
# [21] = Metabolic stability in human liver microsomes assessed as compound remaining at 1 uM in presence of NADPH as cofactor by LC-MS/MS method; type: ADME; conditions: read-out: Stability
# Outline: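 Pooled mixed-gender human liver microsomes incubated with compound at 37 °C with NADPH as cofactor. Result given as % parent compound remaining.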
# [22] = AUC (0 to infinity) in Sprague-Dawley rat at 10 mg/kg, po; type: ADME, organism-based; set-up: dose 10 mg/kg, time infinity, route oral; conditions: in vivo
# [23] = Cmax in Sprague-Dawley rat at 10 mg/kg, po; type: ADME, organism-based; set-up: dose 10 mg/kg, route oral; conditions: in vivo
# [24] = tested on: Rattus norvegicus; experiment: Antineuropathic pain activity in rat spinal nerve ligation model assessed as effect on cold allodynia by measuring frequency of paw withdrawal at 100 mg/kg, po measured at 1 hr relative to gabapentin; type: functional; outline: as §1
# [25] = tested on: Rattus norvegicus; experiment: Antineuropathic pain activity in rat spinal nerve ligation model assessed as effect on cold allodynia by measuring frequency of paw withdrawal at 100 mg/kg, po measured at 1 hr relative to control; type: functional; outline: as §1
# [26] = Mean residence time in Sprague-Dawley rat at 10 mg/kg, iv; type: ADME, organism-based; conditions: in vivo
# [27] = biological target: CYP2D6 (Homo sapiens, UniProt P10635); experiment: Inhibition of human CYP2D6 assessed as remaining activity at 10 uM using vivid CYP450 substrate measured after 15 mins by fluorescence assay relative to quinidine; type: ADME; conditions: probe vivid CYP450 substrate, read-out: Activity; outline: as §2
# CYP2D6, sequence (P10635 whole entry): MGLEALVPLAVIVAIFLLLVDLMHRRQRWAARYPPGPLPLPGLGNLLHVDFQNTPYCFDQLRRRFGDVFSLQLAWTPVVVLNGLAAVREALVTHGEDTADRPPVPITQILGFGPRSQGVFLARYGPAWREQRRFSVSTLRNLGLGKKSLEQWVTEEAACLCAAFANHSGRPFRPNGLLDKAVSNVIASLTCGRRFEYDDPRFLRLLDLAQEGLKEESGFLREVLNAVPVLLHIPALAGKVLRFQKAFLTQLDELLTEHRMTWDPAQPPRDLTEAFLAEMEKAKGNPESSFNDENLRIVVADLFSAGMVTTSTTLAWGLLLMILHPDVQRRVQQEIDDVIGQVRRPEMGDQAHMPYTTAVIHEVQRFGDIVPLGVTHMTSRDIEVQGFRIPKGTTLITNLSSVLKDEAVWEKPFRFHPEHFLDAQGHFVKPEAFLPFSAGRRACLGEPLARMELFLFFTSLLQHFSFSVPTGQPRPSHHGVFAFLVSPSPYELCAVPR
# [28] = tested on: Rattus norvegicus; experiment: Antineuropathic pain activity in rat spinal nerve ligation model assessed as effect on mechanical allodynia by measuring frequency of paw withdrawal at 100 mg/kg, po measured at 5 hrs relative to gabapentin; type: functional; outline: as §1
# [29] = Tmax in Sprague-Dawley rat at 10 mg/kg, po; type: ADME, organism-based; conditions: in vivo
# [30] = tested on: Rattus norvegicus; experiment: Antineuropathic pain activity in rat spinal nerve ligation model assessed as effect on cold allodynia by measuring frequency of paw withdrawal at 100 mg/kg, po measured at 3 hrs relative to gabapentin; type: functional; outline: as §1
structure (smiles),measurement,setting,value
CC(C)Cc1cc(CNS(=O)(=O)c2cccc(F)c2)nn1-c1ccccc1,half-life,[1],55.7 min
same,IC50,[2],14.5 µM
same,Vd,[3],4.95 L/kg
same,concentration at 2 h,[4],366 ng/mL
same,AUC(0-t),[5],2010 ng·h/mL
same,dose excreted,[6],0%
same,MPE,[7],73.87%
same,MPE,[8],52.13%
same,concentration at 2 h,[9],8.6 ng/mL
same,"activity at 0.25 h, 10 µM",[10],80.1%
same,inhibition,[11],64.1%
same,clearance,[12],83.8 mL/min/kg
same,concentration at 2 h,[13],50 ng/mL
same,MPE,[14],29.68%
same,MPE,[15],80.82%
same,dose excreted,[16],0%
same,bioavailability,[17],8.3%
same,MPE,[18],1.63%
same,Kp at 2 h,[19],1.4
same,IC50,[20],3.2 µM
same,remaining at 1 µM,[21],1.72%
same,AUC(0-inf),[22],168 ng·h/mL
same,Cmax,[23],70 ng/mL
same,MPE,[24],202.07%
same,MPE,[25],88.93%
same,MRT,[26],58 min
same,"activity at 0.25 h, 10 µM",[27],204%
same,MPE,[28],43.02%
same,Tmax,[29],66 min
same,MPE,[30],91.75%
